From publication PMC11439338 (BMC Chemistry, 2024)
“Also recorded” adds a separate entry of the source.

Assays:
[1] = system: mushroom tyrosinase (EC 1.14.18.1); assay: In vitro mushroom tyrosinase inhibition assay; type: biochemical; conditions: SAR discussion
mushroom tyrosinase = mushroom tyrosinase (Agaricus bisporus, UniProt C7FF04); assay: Kinetic study of tyrosinase inhibition; type: biochemical
In short: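 Mushroom tyrosinase diphenolase activity; test compound in DMSO, pre-incubated 20 min at 28 °C with enzyme (added as 600 U mL−1 solution) in 50 mM phosphate buffer pH 6.8. Inhibitor 5–50 µM; L-Dopa 0.1–1.5 mM. Dopachrome at 490 nm read each minute for 10 min; initial velocity from linear segment. Lineweaver–Burk plots gave Km and Vmax; Ki from slope versus inhibitor concentration.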

Chain of mushroom tyrosinase (C7FF04 1-392): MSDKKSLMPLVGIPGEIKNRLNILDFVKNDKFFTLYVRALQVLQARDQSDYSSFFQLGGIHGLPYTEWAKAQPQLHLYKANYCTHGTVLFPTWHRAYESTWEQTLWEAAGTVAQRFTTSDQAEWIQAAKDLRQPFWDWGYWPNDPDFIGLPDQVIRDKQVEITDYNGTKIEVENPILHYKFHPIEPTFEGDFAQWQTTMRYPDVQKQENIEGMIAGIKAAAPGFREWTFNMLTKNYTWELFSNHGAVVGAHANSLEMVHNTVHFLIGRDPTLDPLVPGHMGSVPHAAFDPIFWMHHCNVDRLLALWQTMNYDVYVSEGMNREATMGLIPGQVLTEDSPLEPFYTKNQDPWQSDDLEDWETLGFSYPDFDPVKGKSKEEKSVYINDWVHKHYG

activity against tyrosinase (in words) [1]	Ki (mushroom tyrosinase)	Compound	type of inhibition (mushroom tyrosinase; Lineweaver-Burk plot, L-Dopa substrate)
no activity		CC1(C)CC(=O)C2=C(C1)OC(N)=C(C#N)C2c1ccc(OCc2ccc(F)cc2)cc1 (stereo not drawn) [6c, 2-Amino-4-(4-((4-fluorobenzyl)oxy)phenyl)-7,7-dimethyl-5-oxo-5,6,7,8-tetrahydro-4H-chromene-3-carbonitrile]	
	16.1 µM	CC1(C)CC(=O)C2=C(C1)OC(N)=C(C#N)C2c1ccc(OCc2ccc(C#N)cc2)cc1 (stereo not drawn) [6f, 2-Amino-4-(4-((4-cyanobenzyl)oxy)phenyl)-7,7-dimethyl-5-oxo-5,6,7,8-tetrahydro-4H-chromene-3-carbonitrile]	competitive inhibition; also recorded: competitive inhibitor
